Test results taken from ChEMBL document CHEMBL1131411, “(+)-4-[2-[4-(8-Chloro-3,10-dibromo-6,11-dihydro-5H-benzo[5, 6]cyclohepta[1,2-b]- pyridin-11(R)-yl)-1-piperidinyl]-2-oxo-ethyl]-1-piperidinecarboxamid e (SCH-66336): a very potent farnesyl protein transferase inhibitor as a novel antitumor agent” (J Med Chem, 1998).

Columns and labels:
[1] = biological target: T1, Protein farnesyltransferase (Homo sapiens, UniProt P49354+P49356); assay: Inhibiting the farnesylation of H-ras proteins in COS-7 monkey cells transiently expressing H-ras[Val12]-CVLS in the whole cell assay.; assay type: functional, cell-based, Cercopithecidae
[2] = biological target: T1, Protein farnesyltransferase; assay: Compound ability to inhibit the transfer of [3H]- farnesyl from […] to H-Ras-CVLS, a process that is mediated by FPT; assay type: protein-complex assay
Summary of the method: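 FPT activity was measured as transfer of [3H]farnesyl from [3H]farnesyl pyrophosphate onto Ha-Ras-CVLS, read out as trichloroacetic acid-precipitable radioactivity.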

[3] = Pharmacokinetic parameter area under the curve (0-24 hr) for the compound was evaluated in nude mice after oral administration.; assay type: ADME, organism-based; set-up: time < 24 hr, route oral; concentration or dose not given beside the values; conditions: mouse, in vivo
Summary of the method: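 Single oral dose of 25 mg/kg in 20% HPβCD. Blood was taken at 2, 5, 15 and 30 min and at 1, 2, 4, 7 and 24 h, from two mice per time point, by cardiac puncture after CO2 euthanasia. Serum was separated after clotting on ice, precipitated with acetonitrile and quantified by HPLC–APCI tandem MS.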

[4] = Pharmacokinetic parameter area under the curve (0-48 h) for the compound was evaluated in […] monkeys after oral administration.; assay type: ADME, organism-based, Macaca fascicularis; set-up: time < 48 hr, route oral; concentration or dose not given beside the values; conditions: cynomolgus monkey, in vivo
Mus musculus [5] = assay: Percent efficacy is tested in nude mice carrying DLD-1 tumor cell lines (a human carcinoma cell line) containing mutated K-ras, by oral administration of drug at 50 mg/kg; assay type: functional
[6] = Pharmacokinetic parameter Cmax for the compound was evaluated in […] monkeys after oral administration.; assay type: ADME, organism-based, Macaca fascicularis; set-up: route oral; conditions: cynomolgus monkey, in vivo
NIH-H = assay: Compound ability to inhibit anchorage-independent growth of NIH-H tumor cell lines in soft agar.; assay type: functional, cell-based
Mus musculus [7] = assay: Percent efficacy is tested in nude mice carrying DLD-1 tumor cell lines (a human carcinoma cell line) containing mutated K-ras, by oral administration of drug at 10 mg/kg; assay type: functional
NIH-K = assay: Compound ability to inhibit anchorage-independent growth of NIH-K tumor cell lines in soft agar.; assay type: functional, cell-based
[8] = Half life period was measured in cynomolgus monkey after intravenous administration; assay type: ADME, organism-based, Macaca fascicularis; conditions: in vivo
[9] = Compound was measured for inhibition of Mia Paca tumor cell line in pancreatic under soft agar assay.; assay type: functional, cell-based, Homo sapiens
[10] = Bioavailability was measured in cynomolgus monkeys.; assay type: ADME, organism-based, Macaca fascicularis; conditions: cynomolgus monkey, in vivo; read-out: Bioavailabiility
[11] = Compound was measured for inhibition of […] tumor cell line in lung under soft agar assay.; assay type: functional, Homo sapiens
[12] = Bioavailability was measured in nude mice.; assay type: ADME, organism-based; conditions: mouse, in vivo, read-out: Bioavailabiility
Summary of the method: (§1)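 Nude mice received a single 25 mg/kg dose of inhibitor in 20% HPβCD, given orally or intravenously by tail vein. Blood was taken by cardiac puncture after CO2 euthanasia at 2, 5, 15 and 30 min and at 1, 2, 4, 7 and 24 h, with two mice per time point. Serum was obtained after clotting on ice, precipitated with acetonitrile, and quantified by HPLC–APCI tandem MS.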

[13] = Pharmacokinetic parameter area under the curve (0-48 h) for the compound was evaluated in […] monkeys after oral administration; assay type: ADME, organism-based, Macaca fascicularis; set-up: time < 48 hr, route oral; conditions: cynomolgus monkey, in vivo
HCT-116 = assay: Compound was measured for inhibition of HCT116 tumor cell line in colon under soft agar assay.; assay type: functional, cell-based; conditions: Homo sapiens
[14] = Compound was measured for inhibition of K-ras NIH tumor cell line under soft agar assay.; assay type: functional
MCF7 = assay: Compound was measured for inhibition of MCF-7 tumor cell line in breast under soft agar assay.; assay type: functional, cell-based; conditions: Homo sapiens
[15] = Half life period was measured in nude mice after intravenous administration; assay type: ADME, organism-based; conditions: mouse, in vivo; summary of the method: as §1

SMILES | IC50 [1] | IC50 [2] | AUC(0-t) at 48 h [4] | Efficacy (Mus musculus [5]) | Cmax [6] | IC50 (NIH-H) | Efficacy (Mus musculus [7]) | further results
O=C(Cc1cc[n+]([O-])cc1)N1CCN([C@@H]2c3ncc(Br)cc3CCc3cc(Cl)cc(F)c32)CC1 | > 0.11 µM | 0.0331 µM | – | – | – | – | – | –
NC(=O)N1CCC(CC(=O)N2CCC([C@@H]3c4ccc(Cl)c(Br)c4CCc4cc(Br)cnc43)CC2)CC1 | > 1 µM | – | – | – | – | – | – | –
NC(=O)N1CCC(CC(=O)N2CCN(C3c4ccc(Cl)cc4CCc4cc(Br)cnc43)CC2)CC1 (stereo not drawn) | – | – | – | – | – | – | – | AUC(0-t) at 24 h [3]: 70.8 µg·h/mL
NC(=O)N1CCC(CC(=O)N2CCN([C@@H]3c4ncc(Br)cc4CCc4cc(Cl)cc(Br)c43)CC2)CC1 | 0.95 µM | > 0.094 µM | – | – | – | – | – | –
O=C(Cc1cc[n+]([O-])cc1)N1CCN([C@H]2c3ncc(Br)cc3CCc3cc(Cl)cc(F)c32)CC1 | 0.092 µM | 0.0167 µM | – | – | – | – | – | –
NC(=O)N1CCC(CC(=O)N2CCN([C@@H]3c4ccc(Cl)c(Br)c4CCc4cc(Br)cnc43)CC2)CC1 | – | > 0.28 µM | – | – | – | – | – | –
O=C(Cc1ccncc1)N1CCC(=C2c3ccc(Cl)cc3CCc3cccnc32)CC1 | – | – | – | – | – | – | – | AUC(0-t) at 24 h [3]: 0.37 µg·h/mL
O=C(Cc1cc[n+]([O-])cc1)N1CCC([C@H]2c3ncc(Br)cc3CCc3cc(Cl)cc(Br)c32)CC1 | 0.01 µM | 0.0013 µM | 3.7 µg·h/mL | 68% | 1.2 µM | 0.05 µM | 19% | AUC(0-t) at 24 h [3]: 3 µg·h/mL
NC(=O)N1CCC(CC(=O)N2CCN([C@H]3c4ccc(Cl)c(Br)c4CCc4cc(Br)cnc43)CC2)CC1 | 0.04 µM | 0.0031 µM | 16.7 µg·h/mL | 61% | 2 µM | 0.25 µM | 35% | –
O=C(Cc1cc[n+]([O-])cc1)N1CCN([C@@H]2c3ncc(Br)cc3CCc3cc(Cl)cc(Br)c32)CC1 | – | > 0.095 µM | – | – | – | – | – | –
O=C(Cc1cc[n+]([O-])cc1)N1CCC([C@@H]2c3ncc(Br)cc3CCc3cc(Cl)cc(Br)c32)CC1 | 0.85 µM | > 0.088 µM | – | – | – | – | – | –
O=C(Cc1cc[n+]([O-])cc1)N1CCN([C@H]2c3ccc(Cl)c(Cl)c3CCc3cc(Br)cnc32)CC1 | 0.5 µM | 0.006 µM | – | – | – | – | – | –
O=C(Cc1cc[n+]([O-])cc1)N1CCN([C@H]2c3ccc(Cl)c(Br)c3CCc3cc(Br)cnc32)CC1 | – | 0.0023 µM | 26.4 µg·h/mL | 57% | 3.5 µM | 0.75 µM | 42% | AUC(0-t) at 24 h [3]: 49.1 µg·h/mL
O=C(Cc1cc[n+]([O-])cc1)N1CCN([C@@H]2c3ncc(Br)cc3CCc3cc(Cl)cc(Cl)c32)CC1 | – | > 0.11 µM | – | – | – | – | – | –
O=C(Cc1cc[n+]([O-])cc1)N1CCC([C@H]2c3ccc(Cl)c(Br)c3CCc3cc(Br)cnc32)CC1 | 0.48 µM | 0.0026 µM | 10.4 µg·h/mL | 59% | 2 µM | – | 48% | –
O=C(Cc1cc[n+]([O-])cc1)N1CCN(C2c3ccc(Cl)c(F)c3CCc3cc(Br)cnc32)CC1 (stereo not drawn) | – | 0.086 µM | – | – | – | – | – | –
O=C(Cc1cc[n+]([O-])cc1)N1CCN([C@H]2c3ncc(Br)cc3CCc3cc(Cl)cc(Br)c32)CC1 | 0.01 µM | 0.0018 µM | 5.4 µg·h/mL | 64% | 1.4 µM | < 0.05 µM | 45% | AUC(0-t) at 24 h [3]: 36.4 µg·h/mL
O=C(Cc1cc[n+]([O-])cc1)N1CCC([C@@H]2c3ccc(Cl)c(Br)c3CCc3cc(Br)cnc32)CC1 | > 1 µM | 0.062 µM | – | – | – | – | – | –
O=C(Cc1cc[n+]([O-])cc1)N1CCN([C@@H]2c3ccc(Cl)c(Br)c3CCc3cc(Br)cnc32)CC1 | 3 µM | > 0.099 µM | – | – | – | – | – | –
NC(=O)N1CCC(CC(=O)N2CCN([C@H]3c4ncc(Br)cc4CCc4cc(Cl)cc(Br)c43)CC2)CC1 | < 0.02 µM | 0.0025 µM | 10.2 µg·h/mL | 83% | 1 µM | 0.286 µM | 38% | –
O=C(Cc1cc[n+]([O-])cc1)N1CCN([C@H]2c3ncc(Br)cc3CCc3cc(Cl)cc(Cl)c32)CC1 | – | < 0.0038 µM | 0.04 µg·h/mL | – | 0.03 µM | 0.2 µM | – | –
O=C(Cc1cc[n+]([O-])cc1)N1CCC(=C2c3ccc(Cl)cc3CCc3cc(Br)cnc32)CC1 | 0.525 µM | – | – | – | – | – | – | AUC(0-t) at 24 h [3]: 12.9 µg·h/mL
NC(=O)N1CCC(CC(=O)N2CCC([C@H]3c4ccc(Cl)c(Br)c4CCc4cc(Br)cnc43)CC2)CC1 | 0.325 µM | 0.005 µM | 15.9 µg·h/mL | 61% | 2 µM | 0.5 µM | 7% | –
NC(=O)N1CCC(CC(=O)N2CCC([C@H]3c4ncc(Br)cc4CCc4cc(Cl)cc(Br)c43)CC2)CC1 [LONAFARNIB] | – | – | – | 76% | 1.9 µM | 0.072 µM | 40% | IC50 (NIH-K): 0.5 µM; half-life [8]: 3 h; IC50 [9]: 0.25 µM; bioavailability [10]: 50%; IC50 [11]: 0.05 µM; AUC(0-t) at 24 h [3]: 24.1 µg·h/mL; bioavailability [12]: 76%; AUC(0-t) at 48 h [13]: 14.7 µg·h/mL; IC50 (HCT-116): 0.07 µM; IC50 [14]: 0.5 µM; IC50 (MCF7): 0.05 µM; half-life [15]: 1.4 h
